Source: article PMC7720656 (Journal of medicinal chemistry, 2020)
“Also recorded” adds a separate entry of the source. Marks after values point to notes of the source that are not given here.

Experiments:
[1] = mice, 10 mg/kg iv; ref Bouley [25]; cited from earlier work
[2] = tested on: MRSA strain NRS70; assay: Time-kill assays; assay type: cell-based, Staphylococcus aureus; conditions: NRS70, 0.5 to 16 × MIC
In short: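 Cultures of MRSA NRS70 were exposed to the test compound, with a no-antibiotic control tube. At 3, 6, 12 and 24 h, aliquots were plated on LB agar for colony counts, with a detection limit of >50 CFU/mL. A ≥3-log10 drop from the starting inoculum counted as bactericidal. Run in triplicate.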

[3] = tested on: S. aureus ATCC29213; assay: MIC by microdilution, S. aureus ATCC29213; assay type: cell-based, Staphylococcus aureus; conditions: for increase in MIC with added bovine serum albumin: S. aureus ATCC29213; for antibacterial activity in words / antibacterial activity, active / inactive: by MIC with S. aureus ATCC29213
[4] = plasma protein binding; ref [26]; cited from earlier work
[5] = tested on: S. haemolyticus ATCC 29970; assay: MIC against Gram-positive organisms; assay type: cell-based; conditions: Staphylococcus haemolyticus, ATCC29970, read-out: MIC S. haemolyticus ATCC 29970
[6] = Pharmacokinetics in mice; assay type: in vivo; conditions: for clearance relative to hepatic blood flow: mice
[7] = molecular target: allosteric site of PBP2a; conditions: read-out: Kd for binding to the allosteric site of PBP2a; ref [23]; cited from earlier work

SMILES	antibacterial activity in words [3]	antibacterial activity, active / inactive [3]	further results
N#Cc1ccc(/C=C/c2nc3ccccc3c(=O)n2-c2cccc(C(=O)O)c2)cc1 [compound 1, (E)-3-(3-Carboxyphenyl)-2-(4-cyanostyryl)quinazolin-4(3H)-one]	potent activity	–	CL [1]: 6.9 mL/min/kg; time-kill behaviour of compound alone [2]: bacteriostatic; increase in MIC with added bovine serum albumin [3]: ≤ 4 fold
O=C(O)c1cccc(-n2c(/C=C/C3CC3)nc3ccccc3c2=O)c1 [compound 48]	loss of activity	–	–
C#Cc1ccc(/C=C/c2nc3ccccc3c(=O)n2-c2cccc(C(=O)O)c2)cc1 [compound 57]	–	active	PPB [4]: 99.6 ± 0.04^h %
O=C(O)c1cccc(-n2c(/C=C/c3ccc(Cl)cc3)nc3ccccc3c2=O)c1 [compound 58]	–	active	increase in MIC with added bovine serum albumin [3]: ≤ 4 fold
O=C(O)c1cccc(-n2c(/C=C/c3ccc(I)cc3)nc3ccccc3c2=O)c1 [compound 59]	–	active	–
N#Cc1ccc(/C=C/c2nc3ccccc3c(=O)n2-c2cc(C(=O)O)ccc2F)cc1 [compound 73, (E)-3-(5-Carboxy-2-fluorophenyl)-2-(4-cyanostyryl)-quinazolin-4(3H)-one]	–	active	MIC [5]: ≤ 4 µg/mL; clearance ([6]; female, ICR, mouse, plasma, iv, 10 mg/kg): 7.7 mL/min/kg; clearance relative to hepatic blood flow ([6]; 10 mg/kg iv): < 10%; time-kill behaviour of compound alone [2]: bacteriostatic; increase in MIC with added bovine serum albumin [3]: ≤ 4 fold
N#Cc1ccc(/C=C/c2nc3ccccc3c(=O)n2-c2cc(C(=O)O)ccc2Cl)cc1 [compound 74]	retained acceptable MIC values	active	–
Cc1ccc(C(=O)O)cc1-n1c(/C=C/c2ccc(C#N)cc2)nc2ccccc2c1=O [compound 75]	retained acceptable MIC values	active	–
N#Cc1ccc(/C=C/c2nc3ccccc3c(=O)n2-c2cc(C(=O)O)ccc2C(F)(F)F)cc1 [compound 76]	loss of antibacterial property	inactive	–
N#Cc1ccc(/C=C/c2nc3ccccc3c(=O)n2-c2cc(O)cc(C(=O)O)c2)cc1 [compound 77]	–	inactive	–
N#Cc1ccc(/C=C/c2nc3ccccc3c(=O)n2-c2cc(C(=O)O)ccc2O)cc1 [compound 78]	loss of antibacterial property	inactive	–
COc1ccc(C(=O)O)cc1-n1c(/C=C/c2ccc(C#N)cc2)nc2ccccc2c1=O [compound 79]	loss of antibacterial property	–	–
N#Cc1ccc(/C=C/c2nc3ccccc3c(=O)n2-c2cccc(C(=O)O)c2O)cc1 [compound 81]	loss of antibacterial property	–	–
N#Cc1ccc(/C=C/c2nc3ccccc3c(=O)n2-c2cccc(C(=O)O)n2)cc1 [compound 83]	loss of antibacterial property; also recorded: loss of activity	–	–
N#Cc1ccc(/C=C/c2nc3ccccc3c(=O)n2-c2cc(C(=O)O)ccn2)cc1 [compound 84]	loss of antibacterial property; also recorded: loss of activity	–	–
N#Cc1ccc(/C=C/c2nc3ccccc3c(=O)n2-c2cccc(NC(=O)C(F)(F)F)c2)cc1 [compound 88]	–	active	–
N#Cc1ccc(/C=C/c2nc3ccccc3c(=O)n2-c2cccc(NC(=O)NCc3cnc[nH]3)c2)cc1 [compound 92]	detrimental to the activity	–	–
N#Cc1ccc(/C=C/c2nc3ccccc3c(=O)n2-c2cccc(NC(=O)NCCc3cnc[nH]3)c2)cc1 [compound 93]	detrimental to the activity	–	–
N#Cc1ccc(/C=C/c2nc3ccccc3c(=O)n2-c2cccc(S(N)(=O)=O)c2)cc1 [compound 94]	–	active	clearance relative to hepatic blood flow ([6]; 5 mg/kg iv): > 10%; increase in MIC with added bovine serum albumin [3]: ≤ 4 fold
CC(=O)NS(=O)(=O)c1cccc(-n2c(/C=C/c3ccc(C#N)cc3)nc3ccccc3c2=O)c1 [compound 95]	–	active	–
N#Cc1ccc(/C=C/c2nc3ccccc3c(=O)n2-c2cccc(CNC(=O)C(F)(F)F)c2)cc1 [compound 99]	–	active	–
N#Cc1ccc(/C=C/c2nc3ccccc3c(=O)n2-c2cccc(N)c2)cc1 [compound 111]	potent activity	–	–
C#Cc1ccc(/C=C/c2nc3ccccc3c(=O)n2-c2cccc(S(N)(=O)=O)c2)cc1 [compound 113]	–	–	clearance relative to hepatic blood flow ([6]; 5 mg/kg iv): > 10%
O=C(O)c1cccc(-n2c(CCc3ccc(F)cc3)nc3ccccc3c2=O)c1 [compound 115]	–	–	increase in MIC with added bovine serum albumin [3]: ≤ 4 fold
N#Cc1ccc(CSc2nc3ccccc3c(=O)n2-c2cccc(C(=O)O)c2)cc1 [compound 125]	–	–	increase in MIC with added bovine serum albumin [3]: ≤ 4 fold
CCN1CCN(C(=O)N[C@@H](C(=O)N[C@@H]2C(=O)N3[C@@H]2SC(C)(C)[C@@H]3C(=O)O)c2ccccc2)C(=O)C1=O [piperacillin]	–	–	Kd [7]: 400 µM
